From ChEMBL document CHEMBL4038328, “Structure-Guided Optimization of HIV Integrase Strand Transfer Inhibitors” (J Med Chem, 2017)

How the values were obtained:
[1] = Inhibition of HIV1 integrase 3' processing activity using 5'-end 32P labeled DNA substrate measured after 2 hrs by PAGE based phosphor imaging method; design: species or system Human immunodeficiency virus 1
Summary of the method: (§1)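 Gel-based assay, Mg2+ cofactor: 400 nM integrase with 20 nM DNA substrate 5′-32P-labeled on transferred strand in 50 mM MOPS pH 7.2, 7.5 mM MgCl2, 14 mM 2-mercaptoethanol, inhibitor or DMSO; 2 h at 37 °C. Stopped with formamide/SDS loading buffer; products resolved on 16% denaturing polyacrylamide gels, quantified by phosphorimaging.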

[2] = Inhibition of HIV1 integrase strand transfer activity using 5'-end 32P labeled DNA substrate measured after 2 hrs by PAGE based phosphor imaging method; design: species or system Human immunodeficiency virus 1; summary of the method: as §1
[3] = test system: Human immunodeficiency virus 1; assay: Antiviral activity against VSV-G pseudotyped HIV1 harboring wild-type integrase infected in HOS cells pretreated […] for 3 hrs followed by viral infection measured after 48 hrs by luciferase reporter gene assay; format: functional, cell-based; conditions: Human immunodeficiency virus 1, HOS
Summary of the method: (§2)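 Single-round luciferase HIV-1 vector (pNLNgoMIVR−ΔLUC carrying WT or mutant IN) was pseudotyped with VSV-g by calcium phosphate co-transfection of 293 cells, and supernatant was harvested after 48 h. HOS cells were seeded at 4000/well in DMEM with 5% FBS and 5% newborn calf serum. They were pretreated 3 h at 37 °C with 5–0.0001 μM (11 serial dilutions), then infected for 48 h. Luminescence was normalized to untreated cells, and EC50 came from nonlinear regression.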

[4] = test system: Human immunodeficiency virus 1; assay: Antiviral activity against VSV-G pseudotyped HIV1 harboring integrase Y143R mutant infected in HOS cells pretreated […] for 3 hrs followed by viral infection measured after 48 hrs by luciferase reporter gene assay; format: functional, cell-based; conditions: Human immunodeficiency virus 1, HOS; summary of the method: as §2
[5] = test system: Human immunodeficiency virus 1; assay: Antiviral activity against VSV-G pseudotyped HIV1 harboring integrase G140S/Q148H double mutant infected in HOS cells pretreated […] for 3 hrs followed by viral infection measured after 48 hrs by luciferase reporter gene assay; format: functional, cell-based; conditions: Human immunodeficiency virus 1, HOS; summary of the method: as §2
HOS = assay: (§3) Cytotoxicity against HOS cells assessed as reduction in cell viability after 48 hrs by ATPLite luminescence assay; format: cell-based; conditions: human, hos, 48 h
Summary of the method: (§4)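 HOS cells seeded at 4000 per well the day before, exposed to compounds over 250 to 0.05 μM at 37 °C for 48 h. ATP measured by luminescence after lysis and 20 min signal development at room temperature.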

[6] = test system: Human immunodeficiency virus 1; assay: Selectivity ratio of EC50 for VSV-G pseudotyped HIV1 harboring integrase Y143R mutant infected in HOS cells to EC50 for VSV-G pseudotyped HIV1 harboring wild-type integrase infected in HOS cells; format: functional
Summary of the method: (§5)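 Fold change is the EC50 against the mutant-IN vector divided by the EC50 against the WT-IN vector. Both come from the single-round luciferase infectivity assay in HOS cells, with a 3 h compound pretreatment followed by 48 h infection.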

[7] = test system: Human immunodeficiency virus 1; assay: Selectivity ratio of EC50 for VSV-G pseudotyped HIV1 harboring integrase N155H mutant infected in HOS cells to EC50 for VSV-G pseudotyped HIV1 harboring wild-type integrase infected in HOS cells; format: functional; summary of the method: as §5
[8] = test system: Human immunodeficiency virus 1; assay: Selectivity ratio of EC50 for VSV-G pseudotyped HIV1 harboring integrase G140S/Q148H mutant infected in HOS cells to EC50 for VSV-G pseudotyped HIV1 harboring wild-type integrase infected in HOS cells; format: functional; summary of the method: as §5
[9] = test system: Human immunodeficiency virus 1; assay: Antiviral activity against VSV-G pseudotyped HIV1 harboring integrase G118R mutant infected in HOS cells pretreated […] for 3 hrs followed by viral infection measured after 48 hrs by luciferase reporter gene assay; format: functional, cell-based; conditions: Human immunodeficiency virus 1, HOS; summary of the method: as §2
[10] = test system: Human immunodeficiency virus 1; assay: Antiviral activity against VSV-G pseudotyped HIV1 harboring integrase T66I mutant infected in HOS cells pretreated […] for 3 hrs followed by viral infection measured after 48 hrs by luciferase reporter gene assay; format: functional, cell-based; conditions: Human immunodeficiency virus 1, HOS; summary of the method: as §2
[11] = test system: Human immunodeficiency virus 1; assay: Antiviral activity against VSV-G pseudotyped HIV1 harboring integrase E92Q mutant infected in HOS cells pretreated […] for 3 hrs followed by viral infection measured after 48 hrs by luciferase reporter gene assay; format: functional, cell-based; conditions: Human immunodeficiency virus 1, HOS; summary of the method: as §2
[12] = test system: Human immunodeficiency virus 1; assay: Antiviral activity against VSV-G pseudotyped HIV1 harboring integrase R263K mutant infected in HOS cells pretreated […] for 3 hrs followed by viral infection measured after 48 hrs by luciferase reporter gene assay; format: functional, cell-based; conditions: Human immunodeficiency virus 1, HOS; summary of the method: as §2
[13] = test system: Human immunodeficiency virus 1; assay: Antiviral activity against VSV-G pseudotyped HIV1 harboring integrase H51Y mutant infected in HOS cells pretreated […] for 3 hrs followed by viral infection measured after 48 hrs by luciferase reporter gene assay; format: functional, cell-based; conditions: Human immunodeficiency virus 1, HOS; summary of the method: as §2
[14] = test system: Human immunodeficiency virus 1; assay: Antiviral activity against VSV-G pseudotyped HIV1 harboring integrase H51Y/R263K double mutant infected in HOS cells pretreated […] for 3 hrs followed by viral infection measured after 48 hrs by luciferase reporter gene assay; format: functional, cell-based; conditions: Human immunodeficiency virus 1, HOS; summary of the method: as §2
[15] = test system: Human immunodeficiency virus 1; assay: Selectivity ratio of EC50 for VSV-G pseudotyped HIV1 harboring integrase G118R mutant infected in HOS cells to EC50 for VSV-G pseudotyped HIV1 harboring wild-type integrase infected in HOS cells; format: functional; summary of the method: as §5
[16] = test system: Human immunodeficiency virus 1; assay: Selectivity ratio of EC50 for VSV-G pseudotyped HIV1 harboring integrase T66I mutant infected in HOS cells to EC50 for VSV-G pseudotyped HIV1 harboring wild-type integrase infected in HOS cells; format: functional; summary of the method: as §5
[17] = test system: Human immunodeficiency virus 1; assay: Selectivity ratio of EC50 for VSV-G pseudotyped HIV1 harboring integrase E92Q mutant infected in HOS cells to EC50 for VSV-G pseudotyped HIV1 harboring wild-type integrase infected in HOS cells; format: functional; summary of the method: as §5
[18] = test system: Human immunodeficiency virus 1; assay: Selectivity ratio of EC50 for VSV-G pseudotyped HIV1 harboring integrase R263K mutant infected in HOS cells to EC50 for VSV-G pseudotyped HIV1 harboring wild-type integrase infected in HOS cells; format: functional; summary of the method: as §5
[19] = test system: Human immunodeficiency virus 1; assay: Selectivity ratio of EC50 for VSV-G pseudotyped HIV1 harboring integrase H51Y mutant infected in HOS cells to EC50 for VSV-G pseudotyped HIV1 harboring wild-type integrase infected in HOS cells; format: functional; summary of the method: as §5
[20] = test system: Human immunodeficiency virus 1; assay: Selectivity ratio of EC50 for VSV-G pseudotyped HIV1 harboring integrase H51Y/R263K double mutant infected in HOS cells to EC50 for VSV-G pseudotyped HIV1 harboring wild-type integrase infected in HOS cells; format: functional; summary of the method: as §5
[21] = test system: Human immunodeficiency virus 1; assay: Antiviral activity against VSV-G pseudotyped HIV1 harboring wild-type integrase infected in HOS cells pretreated […] for 3 hrs followed by viral infection measured after 48 hrs by luciferase reporter gene assay relative to dolutegravir; format: functional
[22] = test system: Human immunodeficiency virus 1; assay: Antiviral activity against VSV-G pseudotyped HIV1 harboring integrase Y143R mutant infected in HOS cells pretreated […] for 3 hrs followed by viral infection measured after 48 hrs by luciferase reporter gene assay relative to dolutegravir; format: functional
[23] = test system: Human immunodeficiency virus 1; assay: Antiviral activity against VSV-G pseudotyped HIV1 harboring integrase N155H mutant infected in HOS cells pretreated […] for 3 hrs followed by viral infection measured after 48 hrs by luciferase reporter gene assay relative to dolutegravir; format: functional
[24] = test system: Human immunodeficiency virus 1; assay: Antiviral activity against VSV-G pseudotyped HIV1 harboring integrase G140S/Q148H double mutant infected in HOS cells pretreated […] for 3 hrs followed by viral infection measured after 48 hrs by luciferase reporter gene assay relative to dolutegravir; format: functional
[25] = test system: Human immunodeficiency virus 1; assay: Antiviral activity against VSV-G pseudotyped HIV1 harboring integrase G118R mutant infected in HOS cells pretreated […] for 3 hrs followed by viral infection measured after 48 hrs by luciferase reporter gene assay relative to dolutegravir; format: functional
[26] = test system: Human immunodeficiency virus 1; assay: Antiviral activity against VSV-G pseudotyped HIV1 harboring integrase T66I mutant infected in HOS cells pretreated […] for 3 hrs followed by viral infection measured after 48 hrs by luciferase reporter gene assay relative to dolutegravir; format: functional
[27] = test system: Human immunodeficiency virus 1; assay: Antiviral activity against VSV-G pseudotyped HIV1 harboring integrase E92Q mutant infected in HOS cells pretreated […] for 3 hrs followed by viral infection measured after 48 hrs by luciferase reporter gene assay relative to dolutegravir; format: functional
[28] = test system: Human immunodeficiency virus 1; assay: Antiviral activity against VSV-G pseudotyped HIV1 harboring integrase R263K mutant infected in HOS cells pretreated […] for 3 hrs followed by viral infection measured after 48 hrs by luciferase reporter gene assay relative to dolutegravir; format: functional
[29] = test system: Human immunodeficiency virus 1; assay: Antiviral activity against VSV-G pseudotyped HIV1 harboring integrase H51Y mutant infected in HOS cells pretreated […] for 3 hrs followed by viral infection measured after 48 hrs by luciferase reporter gene assay relative to dolutegravir; format: functional
[30] = test system: Human immunodeficiency virus 1; assay: Antiviral activity against VSV-G pseudotyped HIV1 harboring integrase H51Y/R263K double mutant infected in HOS cells pretreated […] for 3 hrs followed by viral infection measured after 48 hrs by luciferase reporter gene assay relative to dolutegravir; format: functional
[31] = test system: Human immunodeficiency virus 1; assay: Antiviral activity against VSV-G pseudotyped HIV1 harboring integrase N155H mutant infected in HOS cells pretreated […] for 3 hrs followed by viral infection measured after 48 hrs by luciferase reporter gene assay; format: functional, cell-based; conditions: Human immunodeficiency virus 1, HOS; summary of the method: as §2
[32] = as §3; format: cell-based; conditions: human, HOS cells; summary of the method: as §4

| Compound | IC50 [1] | IC50 [2] | EC50 [3] | EC50 [4] | EC50 [5] | Ratio EC50 [6] | Ratio EC50 [7] | Ratio EC50 [8] | EC50 [9] | EC50 [10] | EC50 [11] | EC50 [12] | EC50 [13] | EC50 [14] | Ratio EC50 [15] | Ratio EC50 [16] | Ratio EC50 [17] | Ratio EC50 [18] | Ratio EC50 [19] | Ratio EC50 [20] | other results |
| --- | --- | --- | --- | --- | --- | --- | --- | --- | --- | --- | --- | --- | --- | --- | --- | --- | --- | --- | --- | --- | --- |
| COC(=O)CCc1cnc2c(c1)c(N)c(C(=O)NCc1ccc(F)cc1F)c(=O)n2O | 2900 nM | 3.1 nM | 0.67 nM | 0.67 nM | 5.3 nM | 1 | 3 | 8 | 4.8 nM | 0.53 nM | 2 nM | 0.5 nM | 0.63 nM | 2.4 nM | 7 | 0.8 | 3 | 0.7 | 0.9 | 3 | CC50 (HOS): > 250000 nM; fold change (FC) [21]: 0.42; fold change (FC) [22]: 0.16; fold change (FC) [23]: 0.64; fold change (FC) [24]: 0.91; fold change (FC) [25]: 0.37; fold change (FC) [26]: 0.59; fold change (FC) [27]: 0.87; fold change (FC) [28]: 0.05; fold change (FC) [29]: 0.2; fold change (FC) [30]: 0.15 |
| COC(=O)CCc1cnc2c(c1)c(NCCO)c(C(=O)NCc1ccc(F)cc1F)c(=O)n2O | 3200 nM | 3.1 nM | 4.1 nM | 3.8 nM | 16 nM | 0.9 | 1 | 4 | 4.8 nM | 0.62 nM | 2.7 nM | 6.5 nM | 6.9 nM | 2.5 nM | 1 | 0.2 | 0.7 | 2 | 2 | 0.9 | EC50 [31]: 3.9 nM; CC50 (HOS): > 250000 nM |
| O=C(NCc1ccc(F)cc1F)c1c(NCCO)c2cc(CCCCCO)cnc2n(O)c1=O | 4000 nM | 2.5 nM | 13 nM | 12 nM | 16 nM | 0.9 | 1 | 1 | 24 nM | 1.9 nM | 6.5 nM | 18 nM | 11 nM | 31 nM | 2 | 0.1 | 0.5 | 1 | 0.8 | 2 | EC50 [31]: 15 nM; CC50 (HOS): > 250000 nM |
| Nc1c(C(=O)NCc2ccc(F)cc2F)c(=O)n(O)c2ncc(CCCCCO)cc12 | 8200 nM | 2.7 nM | 1.3 nM | 3 nM | 9.4 nM | 2 | 2 | 7 | 5.3 nM | 0.93 nM | 3.8 nM | 2.6 nM | 3.8 nM | 2.6 nM | 4 | 0.7 | 3 | 2 | 3 | 2 | EC50 [31]: 2.4 nM; CC50 at 48 h [32]: > 250000 nM; fold change (FC) [21]: 0.81; fold change (FC) [22]: 0.71; fold change (FC) [23]: 0.67; fold change (FC) [24]: 1.62; fold change (FC) [25]: 0.41; fold change (FC) [26]: 1.03; fold change (FC) [27]: 1.65; fold change (FC) [28]: 0.24; fold change (FC) [29]: 1.19; fold change (FC) [30]: 0.16 |
| CC(=O)OCCCc1cnc2c(c1)c(N)c(C(=O)NCc1ccc(F)cc1F)c(=O)n2O | 14300 nM | 10 nM | 1.4 nM | 2.9 nM | 13 nM | 2 | 4 | 9 | 5.9 nM | 0.75 nM | 1.2 nM | 1.8 nM | 0.8 nM | 3.9 nM | 4 | 0.5 | 1 | 1 | 0.6 | 3 | EC50 [31]: 5.4 nM; CC50 (HOS): > 250000 nM |
